The species entered for data set [1] is Cavia porcellus. Briefly: Percent inhibition of the BaCl2 - induced contraction of guinea pig tracheal spirals at concentration of 100 uM. The settings on record: Trachea. The data set is classed as functional. The essentials: (§1)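 Guinea pig tracheal strips contracted with barium chloride. Compound was tested at 100 µM, and the read-out is percent inhibition of the BaCl2-induced contraction.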

The species entered for data set [2] is Cavia porcellus. Briefly: Percent inhibition of the LTE4- induced contraction of guinea pig tracheal spirals at the concentration of 0.33 uM. The data set is classed as functional. Particulars: Trachea. The essentials: (§2)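 Guinea pig trachea cut into spiral strips, each trachea split into paired sections. Tissue bath at 37 °C in modified Krebs buffer gassed with 95% O2/5% CO2, 2 g resting tension, 60 min stabilization. After reproducible responses to 10 nM LTE4, compound was added for 10 min, then LTE4 challenge repeated. Percent inhibition is the 2nd vs 3rd response, adjusted by subtracting the vehicle-treated paired section. Paired t test, p < 0.05.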

Data set [3] relates to Cavia porcellus. In words: Percent protection was determined from the time delay to the onset of dyspnea compared to that of control guinea pig at a concentration of 126 uM/kg. The data set is classed as functional. The essentials:
(§3)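 Conscious guinea pigs were pretreated ip with indomethacin (10 mg/kg) and propranolol (5 mg/kg). Compound was given orally in poly(ethylene glycol) 60 min before challenge with aerosolized 60 µM LTD4 for up to 5 min. End point was labored abdominal breathing, scored blind. % protection = (drug time − mean control time)/(max aerosol time − mean control time) × 100, with at least two vehicle animals per run.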

Data set [4] is filed under the species Cavia porcellus. Briefly: Percent inhibition of the LTE4- induced contraction of guinea pig tracheal spirals at the concentration of 5 uM; Not significant. The class given is functional. The settings on record: Trachea. The method in brief:
as §2

The species entered for data set [5] is Cavia porcellus. Briefly: (§4) Percent inhibition of the BaCl2 - induced contraction of guinea pig tracheal spirals at concentration of 100 uM; Not significant. The data set is classed as functional. The settings on record: Trachea. The essentials:
as §1

Data set [6] in a line: pKB value of the compound. The essentials: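 Guinea pig tracheal strips at 37 °C in Krebs buffer. Cumulative LTE4 concentration-response curves were built in log increments, with responses expressed as % of the maximum to 30 µM carbachol. Antagonist was incubated 30 min before the curve, with vehicle on paired controls. EC50 came from linear regression. KB = [antagonist]/(dose ratio − 1) by the Furchgott method. One curve per tissue.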

The species entered for data set [7] is Cavia porcellus. Briefly: Percent inhibition of the LTE4- induced contraction of guinea pig tracheal spirals at concentration of 5 uM. The class given is functional. Particulars: Trachea. The method in brief:
as §2

Data set [8] can be described thus: Selectivity ratio of the compound. The class given is functional.
The species named for data set [9] is Cavia porcellus. In words: Percent inhibition of the LTE4- induced contraction of guinea pig tracheal spirals at the concentration of 1.0 uM; Not significant. The settings on record: Trachea. The data set is classed as functional. The essentials: as §2
Data set [10] concerns Cavia porcellus. In words: Percent protection was determined from the time delay to the onset of dyspnea compared to that of control guinea pig at a concentration of 100 uM/kg. The data set is classed as functional. The method in brief:
as §3

The species entered for data set [11] is Cavia porcellus. In words: Percent inhibition of the LTE4- induced contraction of guinea pig tracheal spirals at the concentration of 0.1 uM. The data set is classed as functional. The settings on record: Trachea. The method in brief: as §2
The species entered for data set [12] is Cavia porcellus. Described as §4. The data set is classed as functional, organism-based. The settings on record: Trachea. The essentials: as §1
For data set [13], the species on record is Cavia porcellus. In words: Percent inhibition of the LTE4- induced contraction of guinea pig tracheal spirals at the concentration of 0.5 uM. The data set is classed as functional. The settings on record: Trachea. The method in brief:
as §2

Molecules are shown by their SMILES. Active and inactive are the calls of the source. The calls are words filed in the database; no cut-off is given here.

This is an account of results in ChEMBL document CHEMBL1125163, “Evolution of a series of peptidoleukotriene antagonists: synthesis and structure-activity relationships of 1,6-disubstituted indoles and indazoles” (J Med Chem, 1990).

Turning to `CCCCOC(=O)Nc1ccc2cnn(Cc3ccc(C(=O)O)cc3OC)c2c1`, testing at 100 µM in data set [1] gave an inhibition of 41%. In data set [2], the inhibition (as a rule, the change of the read-out against control, counted positive when it falls) at 0.33 µM turned out to be 56%. Moreover, the Protection in data set [3] worked out at 33%.

On to `CCCCCCCCCCCC(=O)Nc1ccc2ccn(Cc3ccc(C(=O)O)cc3OC)c2c1`, for which the inhibition result in [4] is “inactive”.

Turning to `CCC(C(=O)Nc1ccc2cnn(Cc3ccc(C(=O)O)cc3OC)c2c1)c1ccccc1` (stereo not given), in data set [5], the inhibition result was “inactive”. In data set [2], this compound registered an inhibition at 0.33 µM of 30%.

Consider `CCCCCC(=O)Nc1ccc2ccn(Cc3ccc(C(=O)O)cc3OC)c2c1`, for which, in [6], the pKB (as a rule, −log10 of the KB, conventionally taken in molar units) is listed as 6. Moreover, the inhibition at 5 µM in data set [7] turned out to be 70%. The Selectivity ratio in data set [8] came to 100.

With `COc1cc(C(=O)O)ccc1Cn1ccc2ccc(NC(=O)OC3CCCCC3)cc21`, the inhibition result in data set [9] is “inactive”.

`COc1cc(C(=O)O)ccc1Cn1ccc2ccc(NC(=O)OC3CCCC3)cc21` registered a Protection in [10] of 23%. In [11], the inhibition at 0.1 µM turned out to be 61%.

For `CCCCC(CC)C(=O)Nc1ccc2cnn(Cc3ccc(C(=O)O)cc3OC)c2c1` (stereo not given), the inhibition result in data set [12] was “inactive”. In data set [2], the inhibition at 0.33 µM stood at 56%.

The compound `CCCCOC(=O)Nc1ccc2ccn(Cc3ccc(C(=O)O)cc3OC)c2c1` gave an inhibition at 0.5 µM in data set [13] of 54%.
